How the values were obtained:
Mu-type opioid receptor = Mu-type opioid receptor (Rattus norvegicus, UniProt P33535); experiment: Inhibition of [3H]DAMGO binding to rat Opioid receptor mu 1
Method in brief: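 Rat brain crude membranes (homogenized in 50 mM Tris HCl pH 7.4, kept on ice) incubated with 1.5 nM [3H]DAMGO for 90 min at 22 °C. Nonspecific binding defined with naltrexone. Terminated by rapid filtration, bound radioactivity counted by scintillation. Mean of at least three independent assays.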

[1] = biological target: Delta-type opioid receptor (Homo sapiens, UniProt P41143); experiment: Inhibition of [3H]naltrindole binding to human Opioid receptor delta 1 in CHO cells; format: cell-based
Method in brief: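 Membranes from CHO cells expressing human delta opioid receptor (homogenized in 50 mM Tris HCl pH 7.4, 1 mM EGTA; stored frozen at 0.8 mg/mL) incubated with 0.5 nM [3H]naltrindole, 90 min at 37 °C. Nonspecific binding defined with unlabelled naltrindole. Filtration, scintillation counting; mean of at least three independent assays.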

[2] = biological target: Kappa-type opioid receptor (Homo sapiens, UniProt P41145); experiment: biochemical; format: cell-based, HEK293
Chain of Kappa-type opioid receptor (P41145 whole entry): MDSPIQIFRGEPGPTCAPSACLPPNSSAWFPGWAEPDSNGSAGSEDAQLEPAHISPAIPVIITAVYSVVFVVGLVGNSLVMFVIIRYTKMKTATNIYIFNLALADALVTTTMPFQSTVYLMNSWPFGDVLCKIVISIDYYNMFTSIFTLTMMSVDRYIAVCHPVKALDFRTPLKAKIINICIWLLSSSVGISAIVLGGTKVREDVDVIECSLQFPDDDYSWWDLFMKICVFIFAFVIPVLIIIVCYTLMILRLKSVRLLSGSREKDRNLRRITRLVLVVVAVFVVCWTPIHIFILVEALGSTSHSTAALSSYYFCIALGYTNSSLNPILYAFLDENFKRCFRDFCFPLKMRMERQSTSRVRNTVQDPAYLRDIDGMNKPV

Chain of Delta-type opioid receptor (P41143 whole entry): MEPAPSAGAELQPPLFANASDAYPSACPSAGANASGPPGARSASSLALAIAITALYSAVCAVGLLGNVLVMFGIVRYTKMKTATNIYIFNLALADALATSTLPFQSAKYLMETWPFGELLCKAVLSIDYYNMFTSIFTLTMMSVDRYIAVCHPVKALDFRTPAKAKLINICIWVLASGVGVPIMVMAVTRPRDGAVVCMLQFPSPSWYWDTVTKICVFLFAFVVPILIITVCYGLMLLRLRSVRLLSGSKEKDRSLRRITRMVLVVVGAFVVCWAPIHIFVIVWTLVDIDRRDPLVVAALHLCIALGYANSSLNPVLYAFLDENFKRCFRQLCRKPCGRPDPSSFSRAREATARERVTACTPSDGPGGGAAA
Chain of Mu-type opioid receptor (P33535 whole entry): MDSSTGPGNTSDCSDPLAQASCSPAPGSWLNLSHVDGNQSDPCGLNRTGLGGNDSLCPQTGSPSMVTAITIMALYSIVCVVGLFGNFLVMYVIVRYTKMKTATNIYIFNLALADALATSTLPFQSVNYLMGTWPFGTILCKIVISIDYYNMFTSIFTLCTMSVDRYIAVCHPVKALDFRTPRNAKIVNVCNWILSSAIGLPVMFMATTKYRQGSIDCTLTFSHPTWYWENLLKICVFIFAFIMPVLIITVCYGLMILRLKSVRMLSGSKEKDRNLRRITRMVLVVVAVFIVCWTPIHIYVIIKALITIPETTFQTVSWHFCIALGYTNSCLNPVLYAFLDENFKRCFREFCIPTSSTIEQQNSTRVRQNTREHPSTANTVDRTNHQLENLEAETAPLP

In the case of `CNC(c1cccc(O)c1)C(C)(C)C(=O)NCc1ccccc1` (stereo not drawn), the Ki (Mu-type opioid receptor) is reported as 8.7 nM, the Ki [1] is reported as greater than 10000 nM and the Ki [2] is reported as 5 nM.

In the case of `CNC(c1ccccc1)C(C)(C)C(=O)NCCc1ccccc1` (stereo not drawn), the Ki (Mu-type opioid receptor) is reported as 13 nM, the Ki [1] is reported as greater than 10000 nM and the Ki [2] is reported as 49 nM.

Molecule `CNC(c1ccccc1)C(C)(C)C(=O)NCC1CCCCC1` (stereo not drawn) has a Ki (Mu-type opioid receptor) of 85 nM, a Ki [1] greater than 10000 nM and a Ki [2] of 1.2 nM.

`CNC(c1ccccc1)C(C)(C)C(=O)NCc1ccccc1` (stereo not drawn) showed a Ki (Mu-type opioid receptor) of 95 nM, a Ki [1] greater than 10000 nM and a Ki [2] of 467 nM.

Work on `CNC(c1cccc(O)c1)C(C)(C)C(=O)NCCc1ccccc1` (stereo not drawn) yielded a Ki (Mu-type opioid receptor) of 1.4 nM, a Ki [1] of 176 nM and a Ki [2] of 6.3 nM.

Work on `CCCCN(C)C(c1cccc(O)c1)C(C)(C)C(=O)NCCc1ccccc1` (stereo not drawn) yielded a Ki (Mu-type opioid receptor) of 26 nM, a Ki [1] greater than 10000 nM and a Ki [2] of 75 nM.

In the case of `CNC(c1cccc(O)c1)C(C)(C)C(=O)NCc1cccc2ccccc12` (stereo not drawn), the Ki (Mu-type opioid receptor) is reported as 1.4 nM, the Ki [1] is reported as 163 nM and the Ki [2] is reported as 1.3 nM.

`CNC(c1cccc(O)c1)C(C)(C)C(=O)NCC1CC1` (stereo not drawn) showed a Ki (Mu-type opioid receptor) of 364 nM, a Ki [1] of 781 nM and a Ki [2] of 75 nM.

With `CNC(c1cccc(O)c1)C(C)(C)C(=O)NCC1CCCCC1` (stereo not drawn) the Ki (Mu-type opioid receptor) was 4.4 nM, the Ki [1] was 881 nM and the Ki [2] was 5.7 nM.

`CNC(c1cccc(O)c1)C(C)(C)C(=O)NCCCc1ccccc1` (stereo not drawn) was tested, and the Ki (Mu-type opioid receptor) was 12 nM, the Ki [1] was greater than 10000 nM and the Ki [2] was 3.6 nM.

With `CN(CC1CC1)C(c1cccc(O)c1)C(C)(C)C(=O)NCCc1ccccc1` (stereo not drawn) the Ki (Mu-type opioid receptor) was 28 nM, the Ki [1] was 710 nM and the Ki [2] was 2.9 nM.

— ChEMBL document CHEMBL1133419, “Design, synthesis and biological evaluation of 3-amino-3-phenylpropionamide derivatives as novel mu opioid receptor ligands” (Bioorg Med Chem Lett, 2000)
